Measured values from ChEMBL document CHEMBL2321658 (ACS Med Chem Lett, 2013).
Activity calls are given as the source filed them. No cut-off for these calls is given here.

Tests used:
[1] = system: MCF7; assay: Antiproliferative activity against human MCF7 cells; type: functional, cell-based
Method in brief: (§1)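 Cell growth inhibition with values in µM, reported as mean ± standard deviation from at least two separate experiments, each run in triplicate.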

[2] = system: SK-BR-3; assay: Antiproliferative activity against human SKBR3 cells; type: functional, cell-based; method in brief: as §1
[3] = molecular target: SKBr3 (Homo sapiens); assay: Antiproliferative activity against human SKBr3 cells
[4] = molecular target: T1, Heat shock protein HSP90 (Homo sapiens, UniProt P07900+P08238); assay: Inhibition of Hsp90 (unknown origin); type: protein assay
[5] = molecular target: T1, Heat shock protein HSP90; assay: Inhibition of Hsp90 in human MCF7 cells assessed as Raf degradation after 24 hrs by Western blot analysis; type: cell-based
Method in brief: (§2)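 MCF-7 cells treated across a range of concentrations (in µM). Cell lysates were analysed by western blot for the Hsp90-dependent client proteins Her2, Raf and Akt. Geldanamycin (500 nM) served as positive control and DMSO as negative control.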

[6] = system: MCF7; assay: Effect on Hsp90 level in human MCF7 cells after 24 hrs by Western blot analysis; type: functional, cell-based
[7] = molecular target: T1, Heat shock protein HSP90; assay: Inhibition of Hsp90 in human MCF7 cells assessed as Her2 degradation after 24 hrs by Western blot analysis; type: cell-based; method in brief: as §2
[8] = molecular target: T1, Heat shock protein HSP90; assay: Inhibition of Hsp90 in human MCF7 cells assessed as Akt degradation after 24 hrs by Western blot analysis; type: cell-based; method in brief: as §2

| Structure (SMILES) | IC50 [1] | IC50 [2] | IC50 [3] | further results |
| --- | --- | --- | --- | --- |
| COc1cccc(-c2cc(C(=O)Nc3cc4ccc(OC5CCN(C)CC5)c(C)c4oc3=O)ccc2OC(C)=O)c1 | 910 nM | 920 nM | – | – |
| COc1cccc(-c2cc(C(=O)Nc3cc4ccc(O[C@@H]5OC(C)(C)[C@H](OC)[C@@H](O)[C@H]5O)c(C)c4oc3=O)ccc2OC)c1 | – | – | 7500 nM | – |
| COc1cccc(-c2cc(C(=O)Nc3cc4ccc(OC5CCN(C)CC5)c(C)c4oc3=O)ccc2O)c1 | 810 nM | 860 nM | – | – |
| COc1ccc(C(=O)Nc2cc3ccc(OC4CCN(C)CC4)c(C)c3oc2=O)cc1CC=C(C)C | 1580 nM | 1410 nM | – | – |
| CC(C)=CCc1cc(C(=O)Nc2cc3ccc(OC4CCN(C)CC4)c(C)c3oc2=O)ccc1OCCN(C)C | 720 nM | 330 nM | – | – |
| COc1ccc(C(=O)Nc2cc3ccc(OC4CCN(C)CC4)c(C)c3oc2=O)cc1-c1cccc(O)c1 | 380 nM | 310 nM | – | IC50 [4]: 310 nM |
| CCCCOc1ccc(C(=O)Nc2cc3ccc(OC4CCN(C)CC4)c(C)c3oc2=O)cc1CC=C(C)C | 1440 nM | 1400 nM | – | – |
| Cc1c(OC2CCN(C)CC2)ccc2cc(NC(=O)Nc3ccc(Cl)cc3)c(=O)oc12 | – | – | 170 nM | – |
| C=CCc1cc(C(=O)Nc2cc3ccc(OC4CCN(C)CC4)c(C)c3oc2=O)ccc1OC(C)=O | 2000 nM | 2260 nM | – | – |
| COc1cccc(-c2cc(C(=O)Nc3cc4ccc(O[C@@H]5OC(C)(C)[C@H](OC)[C@@H](O)[C@H]5O)c(OC)c4oc3=O)ccc2OC)c1 | – | – | 13900 nM | – |
| CC(=O)Oc1ccc(C(=O)Nc2cc3ccc(OC4CCN(C)CC4)c(C)c3oc2=O)cc1Cl | 1610 nM | 3500 nM | – | – |
| C=CCc1cc(C(=O)Nc2cc3ccc(OC4CCN(C)CC4)c(C)c3oc2=O)ccc1O | 2170 nM | 2430 nM | – | – |
| Cc1c(OC2CCN(C)CC2)ccc2cc(NC(=O)c3ccccc3)c(=O)oc12 | 11700 nM | 11500 nM | – | – |
| Cc1c(OCCC2CCCCN2)ccc2cc(NC(=O)Nc3ccc(Cl)cc3)c(=O)oc12 (centres undefined) | – | – | 210 nM | – |
| Cc1c(OC2CCN(C)CC2)ccc2cc(NC(=O)c3ccc4c(c3)CCC(C)(C)O4)c(=O)oc12 | 5010 nM | 3460 nM | – | – |
| COc1ccc(C(=O)Nc2cc3ccc(OC4CCN(C)CC4)c(C)c3oc2=O)cc1-c1cccc(OC(C)=O)c1 | 360 nM | 290 nM | – | – |
| Cc1ccc(NC(=O)Nc2cc3ccc(OC4CCN(C)CC4)c(C)c3oc2=O)cc1C | – | – | 310 nM | – |
| CO[C@@H]1[C@@H](O)[C@@H](O)[C@H](Oc2ccc3cc(NC(=O)c4ccc(O)c(CC=C(C)C)c4)c(=O)oc3c2C)OC1(C)C | – | – | 10900 nM | – |
| CC(C)=CCc1cc(C(=O)Nc2cc3ccc(OC4CCN(C)CC4)c(C)c3oc2=O)ccc1OCCCN(C)C | 460 nM | 250 nM | – | inhibition [5]: Dose-dependent effect; Activity [6]: inactive; inhibition [7]: Dose-dependent effect; inhibition [8]: Dose-dependent effect |
| C#CCOc1ccc(C(=O)Nc2cc3ccc(OC4CCN(C)CC4)c(C)c3oc2=O)cc1CC=C(C)C | 1120 nM | 1400 nM | – | – |
| Cc1ccc(NC(=O)Nc2cc3ccc(OC4CCN(C)CC4)c(C)c3oc2=O)cc1 | – | – | 270 nM | – |
| CC(C)=CCc1cccc(C(=O)Nc2cc3ccc(OC4CCN(C)CC4)c(C)c3oc2=O)c1 | 2100 nM | 1680 nM | – | – |
| Cc1c(OC2CCN(C)CC2)ccc2cc(NC(=O)c3ccc(O)c(CCC(C)C)c3)c(=O)oc12 | 1250 nM | 600 nM | – | – |
| CC(=O)Oc1ccc(C(=O)Nc2cc3ccc(OC4CCN(C)CC4)c(C)c3oc2=O)cc1 | 1620 nM | 1670 nM | – | – |
| COc1ccc(C(=O)Nc2cc3ccc(O[C@@H]4OC(C)(C)[C@H](OC)[C@@H](O)[C@H]4O)c(C)c3oc2=O)cc1-c1cccc(O)c1 | – | – | 2900 nM | – |
| Cc1c(OC2CCN(C)CC2)ccc2cc(NC(=O)c3ccc(O)cc3)c(=O)oc12 | 1430 nM | 840 nM | – | – |
| Cc1c(OC2CCN(C)CC2)ccc2cc(NC(=O)c3ccc(O)c(Cl)c3)c(=O)oc12 | 1480 nM | 2300 nM | – | – |
| COc1cccc(-c2cc(C(=O)Nc3cc4ccc(OC5CCN(C)CC5)c(C)c4oc3=O)ccc2OC)c1 | – | – | 1340 nM | – |
| CC(C)=CCc1cc(C(=O)Nc2cc3ccc(OC4CCN(C)CC4)c(C)c3oc2=O)ccc1OC1CCN(C)CC1 | 470 nM | 210 nM | – | – |
